Screens (PubChem)
KLK5 inh: inhibitors of human kallikrein 5. recombinant hK5, fluorogenic AMC substrate cleavage. inhibition, % at 5 µM. 0.59% of 210,000 active. AID 873;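 active means inhibition of 40% or more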;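 further: 0% = enzyme controls without compound and 100% = no-enzyme blanks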
Target sequence (Q9Y337 67-293 limits assumed): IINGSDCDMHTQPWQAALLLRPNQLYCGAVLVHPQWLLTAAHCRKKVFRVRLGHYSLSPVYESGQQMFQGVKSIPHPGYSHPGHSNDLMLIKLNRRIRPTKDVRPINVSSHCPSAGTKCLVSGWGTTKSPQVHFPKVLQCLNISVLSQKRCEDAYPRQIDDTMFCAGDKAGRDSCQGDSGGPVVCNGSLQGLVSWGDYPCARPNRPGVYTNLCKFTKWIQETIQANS
Rce1 inh: blocks yeast Ras-converting enzyme; 0.27% of 290,000 active; Q03530; calls only; yeast membranes, quenched prenylated peptide cleavage fluorescence;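 active means fall in fluorescence gain of 50% or more versus controls, with final raw signal at or below 3038400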;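 further: plate controls were neutral control wells for no effect and wells lacking membranes for full effect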
Target sequence (Q03530 whole entry, looked up): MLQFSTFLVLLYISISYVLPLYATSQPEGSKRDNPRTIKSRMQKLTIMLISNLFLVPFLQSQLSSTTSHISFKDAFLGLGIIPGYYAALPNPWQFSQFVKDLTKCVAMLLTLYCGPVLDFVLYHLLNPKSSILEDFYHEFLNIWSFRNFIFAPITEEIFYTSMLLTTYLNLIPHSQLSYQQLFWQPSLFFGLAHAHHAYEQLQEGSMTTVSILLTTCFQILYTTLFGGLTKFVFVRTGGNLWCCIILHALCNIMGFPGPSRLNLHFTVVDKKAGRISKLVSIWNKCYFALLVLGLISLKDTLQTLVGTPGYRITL
Thrombin inh: blocks human thrombin protease activity. 0.26% of 220,000 active. AID 1046. inhibition, % at 5 µM. alpha-thrombin, Boc-VPR-AMC fluorogenic substrate cleavage;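 active means inhibition at or above 40%; inactive means inhibition below 40%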;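 further: 0% = enzyme with no compound and 100% = wells without enzyme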
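Material: human alpha-thrombin protein; Also added: Boc-VPR-AMC substrate, 15 µM final; Timing: enzyme reaction carried out at room temperature; Signal: fluorescence, ex 355 nm, em 460 nm; Measure: % inhibition of thrombin; Controls: enzyme without compound as high, wells lacking enzyme as low.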
Fh CTSL1 inh: blocks F. hepatica cathepsin L1 in PFM18AAP counter-screen. recombinant F. hepatica cathepsin L1, Z-Leu-Arg-MCA fluorescence. inhibition, % at 5.96 µM. 0.49% of 300,000 active. AID 1906;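 active means inhibition above the mean of all tested compounds plus 3 SD, set per screening campaign, cut at about 17% in these data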;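 further: 0% = plate median of test compound wells and 100% = 1 µM Z-Phe-Ala-diazomethylketone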
FXIIa inh 1536: blocks human coagulation factor XIIa protease activity. inhibition, % at 5 µM. 0.3% of 220,000 active. purified FXIIa, Boc-QGR-AMC fluorogenic substrate, 2 h; in the data active means inhibition above about 40%;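 further: 0% = enzyme with no compound and 100% = blank without enzyme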
FXIa inh: blocks human coagulation factor XIa protease activity | inhibition, % at 5 µM | 0.14% of 220,000 active | purified FXIa, Boc-Glu-Ala-Arg-AMC fluorogenic substrate | P03951;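 active means inhibition of at least 40%; inactive means inhibition below 40%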;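 further: fluorescence of freed AMC excited at 355 nm; 0% = enzyme without compound and 100% = no enzyme blank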
* hit, by the source's call; i = inactive; nt = no result given; + = active, no number. A selection: hits, their analogues and other compounds. The true share with any hit is near 1.4%.

SMILES	KLK5 inh	Rce1 inh	Thrombin inh	Fh CTSL1 inh	FXIIa inh 1536	FXIa inh
CC(=O)Nc1cccc(C(=O)OCc2ccccc2)c1	82.0*	i	11.2	-2.3	15.6	28.9
COc1cccc(NC(=S)N(CCCN2CCCC2)Cc2ccco2)c1	3.1	i	95.1*	-1.0	10.2	-0.5
COc1ccc(S(=O)(=O)Nc2ccccc2C(=O)OC2CCCN(C)C2)cc1OC (stereo unspecified)	5.6	i	5.8	27.4*	12.9	20.3
Cc1c(C(=O)Nc2ccccc2)cn2c(nc3ccccc32)c1C#N	-3.3	i	1.0	-1.3	10.5	5.5
Clc1ccc(-c2cccs2)nn1	-0.1	i	-0.6	-2.2	3.7	-2.7
COc1ccccc1NC(=O)CSc1nc2ccccc2cc1Cc1ccccc1	1.7	i	-2.7	7.0	-11.5	-4.2
Cn1c(N)c(C(=O)COc2ccc(Cl)cc2Cl)c(=O)n(C)c1=O	1.3	i	-8.9	6.8	5.7	-1.2
CN1CCN(C(=O)Nc2cccc(-c3ccccc3)c2)CC1	1.9	i	0.0	-3.4	4.9	-3.2
O=C(COC(=O)C12CC3CC(CC(O)(C3)C1)C2)NCCc1ccc(Cl)cc1	0.2	i	100.5*	1.7	8.3	-2.5
CC(=O)Nc1nnc(SCc2cccc(F)c2)s1	0.6	i	-0.9	0.8	4.1	1.5
CC(C)c1c(C(=O)N/N=C/c2c[nH]c3ccccc23)nnn1-c1nonc1N	nt	+	nt	-5.8	nt	nt
Cc1cccc(N2C(=O)CS/C2=N\NC(=O)c2cccnc2)c1C	0.1	i	-4.1	2.3	7.5	-2.3
Cc1ccc(-n2nnnc2-c2cccs2)cc1[N+](=O)[O-]	nt	i	nt	0.6	nt	nt
CC(=O)OC1c2ccccc2C(=O)N1c1ccccc1C (stereo unspecified)	-0.9	i	-3.2	-4.2	13.4	0.6
Cc1ccc(C(=O)Cn2c(=N)n(N)c3ccccc32)cc1	nt	i	nt	-1.6	nt	nt
Cc1cccc(N2C(=O)C(Cl)=C(N3CCOCC3)C2=O)c1	-2.0	i	-5.0	27.7*	5.1	3.0
O=C1CC(c2cccs2)c2cc3c(cc2N1)OCO3 (stereo unspecified)	46.3*	i	-0.4	1.4	16.6	1.2
Cc1ccc([N+](=O)[O-])cc1NC(=O)CSc1n[nH]c(-c2cccnc2)n1	nt	i	nt	0.6	nt	nt
CC1(C)CC2CC(C)(CN2CC(=O)C(C#N)c2ccccc2)C1 (stereo unspecified)	115.3*	i	2.8	1.3	-3.9	-8.6
O=C(N/N=C/c1ccc2c(c1)OCO2)C1COc2ccccc2O1 (stereo unspecified)	45.9*	i	6.3	-1.7	16.8	-1.1
N/C(CCS(=O)(=O)c1ccc(Cl)cc1)=N\OC(=O)c1ccccc1Cl	-1.1	nt	-2.5	24.6*	4.5	3.2
COc1ccc(-c2cc(C(F)(F)F)c(C#N)c(SCC(=O)O)n2)cc1OC	48.5*	i	9.2	-1.0	18.2	35.2
CCCn1c(SCC(=O)c2c(C)[nH]c(C)c2C(=O)OCC)nc2ccccc21	-14.2	i	-9.8	0.4	-7.8	-9.4
COc1ccc(S(=O)(=O)N2CCOC2CNC(=O)C(=O)NCCc2c[nH]c3ccccc23)cc1C (stereo unspecified)	-7.2	i	3.5	2.8	11.7	4.4
CCOc1ccc(NC(=O)CCN2CCN(S(=O)(=O)c3ccc(Cl)cc3)CC2)cc1	55.3*	i	28.0	1.1	20.7	-2.8
SMILES	KLK5 inh	Rce1 inh	Thrombin inh	Fh CTSL1 inh	FXIIa inh 1536	FXIa inh
COC(=O)C(Cc1ccc(O)cc1)N1Cc2ccccc2C1=O (stereo unspecified)	nt	i	nt	-2.9	nt	nt
O=C(CNCc1cccc2ccccc12)Nc1ccccc1[N+](=O)[O-]	-4.2	i	-6.1	3.3	2.6	-3.6
COc1ccc(F)cc1C(=O)C1CCCN(C(=O)c2ccccc2N(C)C)C1 (stereo unspecified)	nt	i	nt	-3.2	nt	nt
O=C(Cn1nnc(-c2cccs2)n1)NNC(=O)c1ccccc1Cl	-7.1	i	-6.3	1.3	1.6	-4.8
COc1cc(NC(=O)CN2CCN(S(=O)(=O)c3ccc(C(C)C)cc3)CC2)cc(OC)c1	40.5*	nt	10.4	7.0	26.0	14.7
Cc1ccc(-c2csc(NC(=O)c3ccc([N+](=O)[O-])o3)n2)cc1	nt	i	nt	16.8*	nt	nt
O=C(Nc1cccc(N=Cc2cc(Br)cc(Br)c2O)c1)c1ccco1	-6.1	i	3.7	-1.8	4.9	5.9
CC(=O)c1ccc(NC(=O)CCS(=O)(=O)c2ccc3c(c2)n(C)c(=O)c(=O)n3C)cc1	nt	i	nt	2.7	nt	nt
Cc1ccc(Cl)cc1NS(=O)(=O)c1c(C)[nH]c(=O)[nH]c1=O	30.1	i	103.9*	0.7	-0.2	-2.8
O=[N+]([O-])c1cccnc1SCc1ccccc1	nt	i	nt	-6.1	nt	nt
CCCCC(=O)Oc1c(S(=O)(=O)c2ccccc2)c(C)nn1C(C)(C)C	nt	i	nt	5.2	nt	nt
CCOc1ccc(S(=O)(=O)NCCC(=O)N2CCN(c3ccccc3O)CC2)cc1	nt	i	nt	0.0	nt	nt
O=c1[nH]c(=O)n(Cc2ccccc2)c2c1C(C(F)(F)F)(C(F)(F)F)N=C(c1ccco1)N2	147.5*	i	40.4*	4.0	21.9	14.9
Cc1ccc(C)c(N2CCN(C(=O)CN(C)S(=O)(=O)c3ccc4c(c3)CCC(=O)N4)CC2)c1	52.8*	i	-2.4	-2.0	-4.2	-10.0
Cc1cccc(N2C(=O)CS/C2=N\NC(=O)c2ccc(Br)cc2)c1C	56.6*	i	23.4	5.2	13.8	24.9
COC(=O)CCCCC1SCC2NC(=O)NC21 (stereo unspecified)	-1.3	i	-5.5	4.4	1.4	-5.0
COc1ccccc1-c1cc(C(=O)O)c2c(=O)n(C)c(=O)n(Cc3ccccc3)c2n1	nt	+	nt	4.0	nt	nt
COC(=O)c1ccc(NC(=O)CCn2cccc2)cc1	-3.1	i	-1.9	-1.4	10.2	-1.8
[N-]=[N+]=CC(=O)CNC(=O)[C@@H](Cc1ccccc1)N1C(=O)c2ccccc2C1=O	-9.3	i	-2.7	43.0*	-3.1	-10.0
COc1cccc(NC(=O)CN(C)C(=O)c2cc3c(s2)CCC3)c1	nt	i	nt	3.2	nt	nt
CCC(=O)N1CCN=C1SCc1ccc(Cl)cc1	5.6	i	5.2	0.7	15.6	2.2
O=C(Nc1sc2c(c1C(=O)NCC1CCCO1)CCCC2)c1cccs1 (stereo unspecified)	54.2*	i	20.6	13.5	18.9	6.0
